These results are taken from ChEMBL document CHEMBL1136721, “QSAR and classification of murine and human soluble epoxide hydrolase inhibition by urea-like compounds” (J Med Chem, 2003).

The target in test [1] is T1, Bifunctional epoxide hydrolase 2 (Homo sapiens, UniProt P34913).
T1 sequence (P34913 whole entry): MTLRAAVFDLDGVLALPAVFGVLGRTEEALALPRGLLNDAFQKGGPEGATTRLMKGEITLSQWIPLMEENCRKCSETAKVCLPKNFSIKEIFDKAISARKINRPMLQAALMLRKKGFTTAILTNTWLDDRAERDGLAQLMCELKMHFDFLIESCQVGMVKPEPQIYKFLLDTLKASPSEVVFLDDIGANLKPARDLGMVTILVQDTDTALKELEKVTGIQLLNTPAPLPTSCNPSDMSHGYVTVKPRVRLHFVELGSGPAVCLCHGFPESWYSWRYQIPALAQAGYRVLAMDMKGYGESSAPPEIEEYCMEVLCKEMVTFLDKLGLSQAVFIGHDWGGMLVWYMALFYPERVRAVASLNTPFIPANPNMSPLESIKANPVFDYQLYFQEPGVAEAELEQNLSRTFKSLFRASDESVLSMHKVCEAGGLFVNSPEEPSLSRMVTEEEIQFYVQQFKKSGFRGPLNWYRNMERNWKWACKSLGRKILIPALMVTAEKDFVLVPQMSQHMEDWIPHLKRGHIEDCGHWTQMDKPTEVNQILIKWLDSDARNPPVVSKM
Put plainly: Inhibitory activity against human soluble epoxide hydrolase; N/A = could not be determined because of above the highest concentration (500 uM) of inhibitor tested. In short, it runs like this:
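Recombinant human sEH made in baculovirus and affinity-purified (at least 97% pure, no detectable esterase or glutathione transferase activity). 0.20 µM enzyme preincubated with inhibitor for 5 min at 30 °C in pH 7.4 sodium phosphate buffer. Substrate: 40 µM racemic 4-nitrophenyl-trans-2,3-epoxy-3-phenylpropyl carbonate. 4-Nitrophenolate read at 405 nm over 1 min. Triplicate runs; top concentration 500 µM. IC50 by regression of at least five points, with at least two on each side in the linear region.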

In test [2] the target is T2, Bifunctional epoxide hydrolase 2 (Mus musculus, UniProt P34914).
T2 sequence (P34914 whole entry): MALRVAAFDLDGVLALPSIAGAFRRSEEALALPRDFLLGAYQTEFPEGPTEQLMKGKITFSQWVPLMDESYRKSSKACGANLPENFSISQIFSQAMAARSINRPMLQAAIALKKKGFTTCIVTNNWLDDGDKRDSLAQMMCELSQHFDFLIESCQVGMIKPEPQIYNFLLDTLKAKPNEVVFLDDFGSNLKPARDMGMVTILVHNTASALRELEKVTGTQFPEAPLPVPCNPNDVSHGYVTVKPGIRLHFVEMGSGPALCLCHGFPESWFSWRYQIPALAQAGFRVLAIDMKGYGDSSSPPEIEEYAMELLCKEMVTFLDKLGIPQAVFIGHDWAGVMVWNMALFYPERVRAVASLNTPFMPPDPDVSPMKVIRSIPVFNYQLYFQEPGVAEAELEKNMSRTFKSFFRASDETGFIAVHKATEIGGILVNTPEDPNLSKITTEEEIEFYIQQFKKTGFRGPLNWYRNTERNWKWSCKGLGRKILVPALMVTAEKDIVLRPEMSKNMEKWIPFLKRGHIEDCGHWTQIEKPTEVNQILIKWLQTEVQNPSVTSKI
Put plainly: Inhibitory activity against murine soluble epoxide hydrolase; N/A = could not be determined because of above the highest concentration (500 uM) of inhibitor tested. The method in brief:
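Mouse sEH expressed in baculovirus and affinity-purified (at least 97% pure by SDS-PAGE, no esterase or glutathione transferase activity). 0.10 µM enzyme held with inhibitor 5 min at 30 °C in pH 7.4 sodium phosphate buffer. Then 40 µM racemic 4-nitrophenyl-trans-2,3-epoxy-3-phenylpropyl carbonate added; 4-nitrophenolate followed at 405 nm for 1 min. Done in triplicate up to 500 µM inhibitor. IC50 regressed from at least five points bracketing the midpoint.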

Structures are written as SMILES.

Take `CN(C)C(=O)N(CCCCCC(=O)O)c1ccc(Cl)c(Cl)c1`: the IC50 result in test [1] and in test [2] was “Not Active” in each case.

As for `CCCCCCNC(=O)NC`, the IC50 result in test [1] is given as “Not Active”.
